Source: ChEMBL document CHEMBL5724801, “EUbOPEN Chemogenomics Library - Multiplex” (2024)
Where “and” joins values, the source holds several entries; their conditions need not be identical. Equal values may be shown once.

Tested on: Fibroblast
Experiment: Multiplex assay against human fibroblast
Type: toxicity, cell-based
Procedure, shortened: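 Phenotypes for tubulin, mitochondrial mass and membrane permeability are expressed as per cents of healthy-nucleus cells. Cells were stained live at seeding with Hoechst33342, BioTracker Green Microtubule Cytoskeleton Dye, MitoTracker Red and Annexin V Alexa Fluor 680, then imaged after compound addition on a CQ1 microscope at 37°C and 5% CO2. Machine-learning gating in CellPathfinder separated Hoechst high-intensity objects from normal cells, divided normal cells by nuclear state (healthy, pyknosed, fragmented) and divided pyknosed cells into mitotic or apoptotic.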

[1] = 12 h, 1 µM, compound concentration 1 uM
[2] = 12 h, 10 µM, compound concentration 10 uM
[3] = 24 h, 1 µM, compound concentration 1 uM
[4] = 24 h, 10 µM, compound concentration 10 uM
[5] = 48 h, 1 µM, compound concentration 1 uM
[6] = 48 h, 10 µM, compound concentration 10 uM

Cc1sc2c(c1C)C(c1ccc(Cl)cc1)=N[C@H](CC(=O)OC(C)(C)C)c1nnc(C)n1-2
Population Apoptotic (%) [1]: 43% and 33%
Population Fragmented Nuclei (%) [1]: 15% and 26%
Population Healthy Nuclei (%) [1]: 62% and 51%
Population Hoechst High Intensity Objects (%) [1]: 2% and 5%
Population Membrane Permeable-Phenotype (%) [1]: 0% and 15%
Population Mitochondria Different-Phenotype (%) [1]: 5% and 10%
Population Mitotic Cells (%) [1]: 56% and 66%
Population Normal (%) [1]: 97% and 94%
Population Pyknosed Nuclei (%) [1]: 22%
Population Tubulin-Different-Phenotype (%) [1]: 30% and 46%
Total Cell Count [1]: 180 and 159
Population Apoptotic (%) [2]: 43% and 51%
Population Fragmented Nuclei (%) [2]: 19% and 30%
Population Healthy Nuclei (%) [2]: 55% and 39%
Population Hoechst High Intensity Objects (%) [2]: 7% and 5%
Population Membrane Permeable-Phenotype (%) [2]: 0% and 4%
Population Mitochondria Different-Phenotype (%) [2]: 15% and 20%
Population Mitotic Cells (%) [2]: 56% and 48%
Population Normal (%) [2]: 92% and 94%
Population Pyknosed Nuclei (%) [2]: 25% and 29%
Population Tubulin-Different-Phenotype (%) [2]: 90% and 95%
Total Cell Count [2]: 128 and 169
Population Apoptotic (%) [3]: 82% and 46%
Population Fragmented Nuclei (%) [3]: 17% and 29%
Population Healthy Nuclei (%) [3]: 60% and 50%
Population Hoechst High Intensity Objects (%) [3]: 2% and 6%
Population Membrane Permeable-Phenotype (%) [3]: 0% and 11%
Population Mitochondria Different-Phenotype (%) [3]: 2% and 5%
Population Normal (%) [3]: 97% and 93%
Population Pyknosed Nuclei (%) [3]: 21% and 20%
Population Tubulin-Different-Phenotype (%) [3]: 29% and 51%
Total Cell Count [3]: 186 and 149
Population Apoptotic (%) [4]: 75% and 51%
Population Fragmented Nuclei (%) [4]: 16% and 26%
Population Healthy Nuclei (%) [4]: 69% and 45%
Population Hoechst High Intensity Objects (%) [4]: 8% and 4%
Population Membrane Permeable-Phenotype (%) [4]: 2% and 4%
Population Mitochondria Different-Phenotype (%) [4]: 19% and 26%
Population Mitotic Cells (%) [4]: 25% and 48%
Population Normal (%) [4]: 91% and 95%
Population Pyknosed Nuclei (%) [4]: 14% and 27%
Population Tubulin-Different-Phenotype (%) [4]: 76% and 87%
Total Cell Count [4]: 123 and 165
Population Apoptotic (%) [5]: 63% and 53%
Population Fragmented Nuclei (%) [5]: 19% and 29%
Population Healthy Nuclei (%) [5]: 66% and 49%
Population Hoechst High Intensity Objects (%) [5]: 5%
Population Membrane Permeable-Phenotype (%) [5]: 0% and 12%
Population Mitochondria Different-Phenotype (%) [5]: 2% and 10%
Population Mitotic Cells (%) [5]: 36% and 46%
Population Normal (%) [5]: 94% and 95%
Population Pyknosed Nuclei (%) [5]: 13% and 21%
Population Tubulin-Different-Phenotype (%) [5]: 28% and 69%
Total Cell Count [5]: 170 and 140
Population Apoptotic (%) [6]: 50% and 63%
Population Fragmented Nuclei (%) [6]: 21% and 35%
Population Healthy Nuclei (%) [6]: 66% and 51%
Population Hoechst High Intensity Objects (%) [6]: 1%
Population Membrane Permeable-Phenotype (%) [6]: 1% and 4%
Population Mitochondria Different-Phenotype (%) [6]: 13% and 9%
Population Mitotic Cells (%) [6]: 50% and 36%
Population Normal (%) [6]: 98%
Population Pyknosed Nuclei (%) [6]: 12% and 13%
Population Tubulin-Different-Phenotype (%) [6]: 70% and 88%
Total Cell Count [6]: 134 and 170

COc1ccccc1N1CCN(C[C@@H](C(=O)NC(C)(C)C)c2ccccc2)CC1.Cl.Cl
Population Apoptotic (%) [1]: 43% and 40%
Population Fragmented Nuclei (%) [1]: 12% and 25%
Population Healthy Nuclei (%) [1]: 70% and 43%
Population Hoechst High Intensity Objects (%) [1]: 2% and 5%
Population Membrane Permeable-Phenotype (%) [1]: 0%
Population Mitochondria Different-Phenotype (%) [1]: 8% and 4%
Population Mitotic Cells (%) [1]: 56% and 60%
Population Normal (%) [1]: 97% and 94%
Population Pyknosed Nuclei (%) [1]: 16% and 30%
Population Tubulin-Different-Phenotype (%) [1]: 37% and 43%
Total Cell Count [1]: 141 and 155
Population Apoptotic (%) [2]: 50% and 48%
Population Fragmented Nuclei (%) [2]: 20% and 32%
Population Healthy Nuclei (%) [2]: 59% and 42%
Population Hoechst High Intensity Objects (%) [2]: 5%
Population Membrane Permeable-Phenotype (%) [2]: 1% and 6%
Population Mitochondria Different-Phenotype (%) [2]: 20% and 12%
Population Mitotic Cells (%) [2]: 50% and 51%
Population Normal (%) [2]: 94%
Population Pyknosed Nuclei (%) [2]: 20% and 24%
Population Tubulin-Different-Phenotype (%) [2]: 66% and 70%
Total Cell Count [2]: 134 and 116
Population Apoptotic (%) [3]: 50%
Population Fragmented Nuclei (%) [3]: 12% and 24%
Population Healthy Nuclei (%) [3]: 73% and 55%
Population Hoechst High Intensity Objects (%) [3]: 2% and 3%
Population Membrane Permeable-Phenotype (%) [3]: 0% and 8%
Population Mitotic Cells (%) [3]: 50%
Population Normal (%) [3]: 97% and 96%
Population Pyknosed Nuclei (%) [3]: 14% and 19%
Population Tubulin-Different-Phenotype (%) [3]: 32% and 50%
Total Cell Count [3]: 143 and 151
Population Apoptotic (%) [4]: 83% and 40%
Population Fragmented Nuclei (%) [4]: 19% and 39%
Population Healthy Nuclei (%) [4]: 65% and 41%
Population Hoechst High Intensity Objects (%) [4]: 8% and 3%
Population Membrane Permeable-Phenotype (%) [4]: 0% and 8%
Population Normal (%) [4]: 91% and 96%
Population Pyknosed Nuclei (%) [4]: 14% and 19%
Population Tubulin-Different-Phenotype (%) [4]: 63% and 76%
Total Cell Count [4]: 132 and 116
Population Apoptotic (%) [5]: 84% and 60%
Population Fragmented Nuclei (%) [5]: 18% and 31%
Population Healthy Nuclei (%) [5]: 71% and 52%
Population Hoechst High Intensity Objects (%) [5]: 5%
Population Membrane Permeable-Phenotype (%) [5]: 1% and 5%
Population Mitochondria Different-Phenotype (%) [5]: 12% and 5%
Population Mitotic Cells (%) [5]: 15% and 40%
Population Normal (%) [5]: 94%
Population Pyknosed Nuclei (%) [5]: 10% and 15%
Population Tubulin-Different-Phenotype (%) [5]: 34% and 56%
Total Cell Count [5]: 138 and 171
Population Apoptotic (%) [6]: 84% and 44%
Population Fragmented Nuclei (%) [6]: 18% and 50%
Population Healthy Nuclei (%) [6]: 63% and 41%
Population Membrane Permeable-Phenotype (%) [6]: 0% and 8%
Population Normal (%) [6]: 85% and 96%
Population Pyknosed Nuclei (%) [6]: 18% and 7%
Population Tubulin-Different-Phenotype (%) [6]: 65% and 67%
Total Cell Count [6]: 122
